Test results from ChEMBL document CHEMBL2046324, “Synthesis and biological evaluation of 1-arylsulfonyl-5-(N-hydroxyacrylamide)indoles as potent histone deacetylase inhibitors with antitumor activity in vivo” (J Med Chem, 2012).
Converted amounts (≈) assume the structure as drawn.

Legend:
[1] = AUC (0 to infinity) in Sprague-Dawley rat at 2 mg/kg, iv; format: ADME, organism-based; set-up: dose 2 mg/kg, route intravenous, time infinity; details: plasma
Procedure, shortened: (§1)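 Male Sprague-Dawley rats (250–350 g, 8–10 weeks), three per group. Single 2 mg/kg iv bolus into the jugular vein in PEG400/DMSO (80:20, v/v), or 20 mg/kg orally in 1% carboxymethyl cellulose plus 0.5% Tween 80. Plasma was assayed by LC-MS/MS (MRM) and analysed noncompartmentally.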

cells = format: functional, Hep 3B2; details: Homo sapiens, Hep3B, 48 h
[2] = Half life in Sprague-Dawley rat at 20 mg/kg, po; format: ADME, organism-based; set-up: dose 20 mg/kg, route oral; details: in vivo; procedure, shortened: as §1
Mus musculus [3] = experiment: Toxicity in nude mouse bearing human A549 cells assessed as adverse effects at 200 mg/kg, po QD; format: organism-based; set-up: dose 200 mg/kg, route oral; details: in vivo
[4] = Tmax in Sprague-Dawley rat at 20 mg/kg, po; format: ADME, organism-based; set-up: dose 20 mg/kg, route oral; details: in vivo; procedure, shortened: as §1
CYP3A4 = CYP3A4 (Homo sapiens, UniProt P08684); experiment: Inhibition of CYP3A4 at 10 uM; format: ADME
CYP3A4, sequence (P08684 whole entry): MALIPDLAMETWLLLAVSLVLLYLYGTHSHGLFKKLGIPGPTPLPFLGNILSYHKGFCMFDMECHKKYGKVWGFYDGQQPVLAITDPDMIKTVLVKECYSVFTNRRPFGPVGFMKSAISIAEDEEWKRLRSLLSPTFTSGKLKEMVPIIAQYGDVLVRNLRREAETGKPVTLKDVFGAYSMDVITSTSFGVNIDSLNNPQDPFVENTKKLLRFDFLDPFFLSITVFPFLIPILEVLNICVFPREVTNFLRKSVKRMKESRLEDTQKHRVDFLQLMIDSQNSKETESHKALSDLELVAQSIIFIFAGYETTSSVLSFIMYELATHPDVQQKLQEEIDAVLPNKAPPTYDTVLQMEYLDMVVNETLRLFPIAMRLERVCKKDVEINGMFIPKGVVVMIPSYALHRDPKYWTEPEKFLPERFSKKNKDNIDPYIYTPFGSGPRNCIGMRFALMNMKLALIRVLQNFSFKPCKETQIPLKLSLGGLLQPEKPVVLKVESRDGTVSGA

A549 [5] = experiment: Antitumor activity against human A549 cells xenografted in nude mouse assessed as tumor growth delay at 100 mg/kg, po administered QD till end point; format: functional
A549 [6] = experiment: Antitumor activity against human A549 cells xenografted in po dosed nude mouse assessed as tumor growth delay administered QD till end point; format: functional, organism-based
CYP2C9 = CYP2C9 (Homo sapiens, UniProt P11712); experiment: Inhibition of CYP2C9 at 10 uM; format: ADME
CYP2C9, sequence (P11712 whole entry): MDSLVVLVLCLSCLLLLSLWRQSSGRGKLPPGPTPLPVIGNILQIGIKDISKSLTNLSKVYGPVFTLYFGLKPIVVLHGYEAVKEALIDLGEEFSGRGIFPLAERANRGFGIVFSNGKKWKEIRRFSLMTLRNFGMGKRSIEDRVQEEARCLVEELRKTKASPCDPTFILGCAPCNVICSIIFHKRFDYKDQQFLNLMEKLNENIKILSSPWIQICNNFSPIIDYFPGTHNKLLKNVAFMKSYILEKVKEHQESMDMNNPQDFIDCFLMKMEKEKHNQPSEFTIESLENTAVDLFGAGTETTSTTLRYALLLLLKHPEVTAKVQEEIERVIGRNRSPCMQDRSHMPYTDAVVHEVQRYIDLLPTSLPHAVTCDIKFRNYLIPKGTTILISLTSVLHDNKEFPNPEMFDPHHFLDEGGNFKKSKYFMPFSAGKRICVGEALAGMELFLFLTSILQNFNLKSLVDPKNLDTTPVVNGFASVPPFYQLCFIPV

[7] = Half life in Sprague-Dawley rat at 2 mg/kg, iv; format: ADME, organism-based; set-up: dose 2 mg/kg, route intravenous; details: in vivo; procedure, shortened: as §1
CYP2C8 = biological target: T1, CYP2C8 (Homo sapiens, UniProt P10632); experiment: Inhibition of CYP2C8 at 10 uM; format: ADME
T1 sequence (P10632 whole entry): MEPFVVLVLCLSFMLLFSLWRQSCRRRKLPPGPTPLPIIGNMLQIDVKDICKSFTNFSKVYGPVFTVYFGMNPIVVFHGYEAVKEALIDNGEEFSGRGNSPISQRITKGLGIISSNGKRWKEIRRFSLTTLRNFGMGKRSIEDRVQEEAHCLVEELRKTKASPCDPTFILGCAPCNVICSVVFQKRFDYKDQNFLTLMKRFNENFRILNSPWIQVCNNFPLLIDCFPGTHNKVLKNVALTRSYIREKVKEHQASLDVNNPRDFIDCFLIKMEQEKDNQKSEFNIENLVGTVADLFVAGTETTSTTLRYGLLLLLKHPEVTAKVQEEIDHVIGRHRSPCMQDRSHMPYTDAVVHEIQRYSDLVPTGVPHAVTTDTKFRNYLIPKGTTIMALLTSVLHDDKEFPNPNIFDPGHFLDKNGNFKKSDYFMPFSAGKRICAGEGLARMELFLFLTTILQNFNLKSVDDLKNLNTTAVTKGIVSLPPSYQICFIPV

A549 [8] = experiment: Antitumor activity against human A549 cells xenografted in nude mouse assessed as time to end point at 200 mg/kg, po administered QD till end point; format: functional
Procedure, shortened: (§2)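 At about 65 mm³ they were randomized, seven per group, and dosed po daily at 10 mL/kg in 0.5% carboxymethyl cellulose until a 1000 mm³ end point. Volume was w²l/2. TTE came from linear regression of log volume; TGD = T − C and %TGD = (T − C)/C × 100.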

Mus musculus [9] = experiment: Toxicity in nude mouse bearing human A549 cells assessed as body weight change at 200 mg/kg, po QD; format: organism-based; set-up: dose 200 mg/kg, route oral; details: in vivo
Procedure, shortened: (§3)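 Nude mice bearing sc A549 xenografts were dosed po daily in 0.5% carboxymethyl cellulose at 10 mL/kg, scaled to body weight.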

A549 [10] = experiment: Antitumor activity against human A549 cells xenografted in nude mouse assessed as tumor growth inhibition at 100 mg/kg, po administered QD till end point; format: functional; details: read-out: GI
Procedure, shortened: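 A549 sc xenografts in female nude mice, seven per group, dosed po daily in 0.5% carboxymethyl cellulose (10 mL/kg) to a 1000 mm³ end point. Tumor volume was w²l/2. TGI was expressed as % T/C of tumor volumes, treated versus control, and compared with control by P value at the indicated days.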

CYP2E1 = CYP2E1 (Homo sapiens, UniProt P05181); experiment: Inhibition of CYP2E1 at 10 uM; format: ADME
CYP2E1, sequence (P05181 whole entry): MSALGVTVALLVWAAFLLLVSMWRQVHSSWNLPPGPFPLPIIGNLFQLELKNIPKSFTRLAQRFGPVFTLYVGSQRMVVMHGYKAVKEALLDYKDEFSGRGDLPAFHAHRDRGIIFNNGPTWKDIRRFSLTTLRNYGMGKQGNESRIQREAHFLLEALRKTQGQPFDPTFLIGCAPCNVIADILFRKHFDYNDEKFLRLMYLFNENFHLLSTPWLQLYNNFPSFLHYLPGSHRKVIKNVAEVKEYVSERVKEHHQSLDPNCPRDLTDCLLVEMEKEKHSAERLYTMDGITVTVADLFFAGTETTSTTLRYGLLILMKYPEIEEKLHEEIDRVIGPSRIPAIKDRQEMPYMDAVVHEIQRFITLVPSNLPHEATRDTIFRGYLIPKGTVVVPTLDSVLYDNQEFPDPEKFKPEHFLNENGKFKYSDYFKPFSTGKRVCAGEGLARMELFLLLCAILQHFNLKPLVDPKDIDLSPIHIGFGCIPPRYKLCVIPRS

Tubulin (Homo sapiens) [11] = biological target: T2, Tubulin (Homo sapiens) (UniProt P68371+Q9H4B7+P0DPH7+P68366+Q13509+Q71U36+P04350+Q3ZCM7+P07437+P68363+Q9BQE3+Q6PEY2+Q13885+Q9BVA1+Q9BUF5); experiment: Inhibition of HDAC in human A549 cells assessed as tubulin acetylation after 48 hrs by Western blot analysis
[12] = Solubility of the compound in EtOH after 24 hrs by HPLC analysis; format: physicochemical
A549 [13] = experiment: Antitumor activity against human A549 cells xenografted in nude mouse assessed as time to end point at 100 mg/kg, po administered QD till end point; format: functional
MDA-MB-231 = experiment: cells; format: functional; details: Homo sapiens, MDA-MB-231, 48 h
[14] = Volume of distribution at steady state in Sprague-Dawley rat at 2 mg/kg, iv; format: ADME, organism-based; set-up: dose 2 mg/kg, route intravenous; details: in vivo, read-out: Vdss; procedure, shortened: as §1
PC-3 = experiment: cells; format: functional; details: Homo sapiens, PC-3, 48 h
[15] = Clearance in Sprague-Dawley rat at 2 mg/kg, iv; format: ADME, organism-based; set-up: dose 2 mg/kg, route intravenous; details: in vivo; procedure, shortened: as §1
[16] = AUC (0 to infinity) in Sprague-Dawley rat at 20 mg/kg, po; format: ADME, organism-based; set-up: time infinity, dose 20 mg/kg, route oral; details: plasma; procedure, shortened: as §1
Mus musculus [17] = experiment: Toxicity in nude mouse bearing human A549 cells assessed as body weight change at 100 mg/kg, po QD; format: organism-based; set-up: dose 100 mg/kg, route oral; details: in vivo; procedure, shortened: as §3
CYP2C19 = CYP2C19 (Homo sapiens, UniProt P33261); experiment: Inhibition of CYP2C19 at 10 uM; format: ADME
CYP2C19, sequence (P33261 whole entry): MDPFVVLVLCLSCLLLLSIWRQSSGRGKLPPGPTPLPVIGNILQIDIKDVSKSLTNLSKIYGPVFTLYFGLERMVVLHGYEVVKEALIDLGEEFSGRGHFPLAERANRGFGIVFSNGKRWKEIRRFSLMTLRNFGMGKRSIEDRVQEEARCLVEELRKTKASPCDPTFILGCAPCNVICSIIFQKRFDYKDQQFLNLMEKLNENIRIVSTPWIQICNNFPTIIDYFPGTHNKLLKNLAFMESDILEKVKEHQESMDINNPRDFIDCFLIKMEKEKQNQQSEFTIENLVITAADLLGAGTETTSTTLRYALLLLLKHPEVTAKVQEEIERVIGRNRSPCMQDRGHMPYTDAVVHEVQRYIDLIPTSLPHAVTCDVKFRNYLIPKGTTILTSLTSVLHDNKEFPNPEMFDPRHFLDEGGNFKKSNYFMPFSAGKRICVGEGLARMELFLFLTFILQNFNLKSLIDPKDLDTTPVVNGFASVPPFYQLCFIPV

[18] = Cmax in Sprague-Dawley rat at 20 mg/kg, po; format: ADME, organism-based; set-up: dose 20 mg/kg, route oral; details: in vivo; procedure, shortened: as §1
A549 [19] = experiment: Growth inhibition of human A549 cells after 48 hrs by SRB assay; format: functional; details: Homo sapiens, A549, 48 h
Procedure, shortened: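 A549 cells were grown in RPMI 1640 with 10% FBS and 2 mM glutamine at 37 °C in 5% CO₂, then seeded in medium with 5% FBS. A 24 h TCA-fixed plate gave T₀. Cells were exposed to compound or DMSO for 48 h, fixed with 10% TCA and stained with 0.4% SRB; bound dye was solubilized in 10 mM Tris and read at 515 nm. GI₅₀ was the concentration halving net protein increase. At least three independent experiments.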

[20] = Oral bioavailability in Sprague-Dawley rat at 20 mg/kg; format: ADME, organism-based; details: in vivo; procedure, shortened: as §1
A549 [21] = experiment: Antitumor activity against human A549 cells xenografted in nude mouse assessed as tumor growth inhibition at 200 mg/kg, po administered QD till end point; format: functional; details: read-out: GI
CYP1A2 = biological target: T3, CYP1A2 (Homo sapiens, UniProt P05177); experiment: Inhibition of CYP1A2 at 10 uM; format: ADME
T3 sequence (P05177 whole entry): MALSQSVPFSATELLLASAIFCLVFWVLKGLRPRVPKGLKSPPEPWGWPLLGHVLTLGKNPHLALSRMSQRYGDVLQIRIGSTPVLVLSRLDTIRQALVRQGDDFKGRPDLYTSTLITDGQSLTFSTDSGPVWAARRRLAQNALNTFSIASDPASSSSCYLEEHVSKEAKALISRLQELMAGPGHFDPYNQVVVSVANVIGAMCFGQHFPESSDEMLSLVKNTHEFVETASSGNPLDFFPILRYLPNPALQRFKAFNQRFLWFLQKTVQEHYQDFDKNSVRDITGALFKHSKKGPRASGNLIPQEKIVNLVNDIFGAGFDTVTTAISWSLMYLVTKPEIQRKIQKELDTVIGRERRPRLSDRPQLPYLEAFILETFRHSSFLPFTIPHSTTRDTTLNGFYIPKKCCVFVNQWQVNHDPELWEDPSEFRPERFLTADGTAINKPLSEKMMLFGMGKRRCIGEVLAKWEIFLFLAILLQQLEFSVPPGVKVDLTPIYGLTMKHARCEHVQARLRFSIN

Mus musculus [22] = experiment: Toxicity in nude mouse bearing human A549 cells assessed as adverse effects at 100 mg/kg, po QD; format: organism-based; set-up: dose 100 mg/kg, route oral; details: in vivo
Tubulin (Homo sapiens) [23] = biological target: T2, Tubulin (Homo sapiens); experiment: Inhibition of HDAC in human PC3 cells assessed as tubulin acetylation after 48 hrs by Western blot analysis; details: PC-3
CYP2D6 = CYP2D6 (Homo sapiens, UniProt P10635); experiment: Inhibition of CYP2D6 at 10 uM; format: ADME
CYP2D6, sequence (P10635 whole entry): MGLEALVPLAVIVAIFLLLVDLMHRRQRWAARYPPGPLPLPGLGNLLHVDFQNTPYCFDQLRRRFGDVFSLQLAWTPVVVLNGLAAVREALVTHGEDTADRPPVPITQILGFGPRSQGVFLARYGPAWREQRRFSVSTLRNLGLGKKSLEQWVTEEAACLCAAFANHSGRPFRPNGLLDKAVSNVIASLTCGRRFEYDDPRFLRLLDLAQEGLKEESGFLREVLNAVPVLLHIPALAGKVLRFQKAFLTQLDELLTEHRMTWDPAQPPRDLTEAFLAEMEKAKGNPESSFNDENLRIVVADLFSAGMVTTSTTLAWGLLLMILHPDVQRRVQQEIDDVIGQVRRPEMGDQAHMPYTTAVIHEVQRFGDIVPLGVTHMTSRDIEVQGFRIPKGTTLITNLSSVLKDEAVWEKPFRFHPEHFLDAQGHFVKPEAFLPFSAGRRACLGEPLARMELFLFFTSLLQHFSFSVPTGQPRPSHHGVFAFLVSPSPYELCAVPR

A549 [24] = experiment: Antitumor activity against human A549 cells xenografted in nude mouse assessed as tumor growth delay at 200 mg/kg, po administered QD till end point; format: functional; procedure, shortened: as §2
[25] = Solubility of the compound in water after 24 hrs by HPLC analysis; format: physicochemical

## O=C(/C=C/c1ccc2c(ccn2S(=O)(=O)c2ccccc2)c1)NO
[1]
  AUC(0-inf): 927 ng·h/mL
cells
  GI50: 410 nM
[2]
  half-life: 5.5 h
Mus musculus [3]
  Activity: Non-toxic
[4]
  Tmax: 1.7 h
CYP3A4
  inhibition at 10 µM: 65%
A549 [5]
  Activity: 34%
A549 [6]
  Activity: Dose-dependent effect
CYP2C9
  inhibition at 10 µM: 22%
[7]
  half-life: 2.6 h
CYP2C8
  inhibition at 10 µM: 78%
A549 [8]
  Time: 39.8 days
Mus musculus [9]
  Activity: Non-toxic
A549 [10]
  inhibition in vivo at 100 mg/kg: 15%
CYP2E1
  inhibition at 10 µM: 22%
Tubulin (Homo sapiens) [11]
  inhibition: Dose-dependent effect
[12]
  solubility at 24 h: 939 µg/mL (≈ 2740 µM)
A549 [13]
  Time: 36.2 days
MDA-MB-231
  GI50: 480 nM
[14]
  Vd: 2.1 L/kg
PC-3
  GI50: 620 nM
[15]
  clearance: 35.5 mL/min/kg
[16]
  AUC(0-inf): 916 ng·h/mL
Mus musculus [17]
  Activity: Non-toxic
CYP2C19
  inhibition at 10 µM: 78%
[18]
  Cmax: 217 ng/mL
A549 [19]
  GI50: 1020 nM
[20]
  bioavailability: 10%
A549 [21]
  inhibition in vivo at 200 mg/kg: 32.1%
CYP1A2
  inhibition at 10 µM: 51%
Mus musculus [22]
  Activity: Non-toxic
Tubulin (Homo sapiens) [23]
  inhibition: Dose-dependent effect
CYP2D6
  inhibition at 10 µM: 31%
A549 [24]
  Activity: 47%
[25]
  solubility at 24 h: < 1 µg/mL
